Assays:
[1] = test system: Rattus norvegicus; assay: Plasma concentration at a dose of 1 mg/kg in Jc1SD rats after intravenous administration upon racemisation after 10 min; format: functional, organism-based; parameters: dose 1 mg/kg
[2] = test system: Rattus norvegicus; assay: Plasma concentration at a dose of 1 mg/kg in Jc1SD rats after intravenous administration upon racemisation after 120 min; format: functional, organism-based; parameters: dose 1 mg/kg
[3] = test system: Rattus norvegicus; assay: Plasma concentration at a dose of 1 mg/kg in Jc1SD rats after intravenous administration upon racemisation after 15 min; format: functional, organism-based; parameters: dose 1 mg/kg
[4] = test system: Rattus norvegicus; assay: Plasma concentration at a dose of 1 mg/kg in Jc1SD rats after intravenous administration upon racemisation after 30 min; format: functional, organism-based; parameters: dose 1 mg/kg
[5] = test system: Rattus norvegicus; assay: Plasma concentration at a dose of 1 mg/kg in Jc1SD rats after intravenous administration upon racemisation after 5 min; format: functional, organism-based; parameters: dose 1 mg/kg
[6] = test system: Rattus norvegicus; assay: Plasma concentration at a dose of 1 mg/kg in Jc1SD rats after intravenous administration upon racemisation after 60 min; format: functional, organism-based; parameters: dose 1 mg/kg
[7] = test system: Rattus norvegicus; assay: Plasma concentration of enantiomer at a dose of 1 mg/kg in Jc1SD rats after intravenous administration upon racemisation after 10 min; format: functional, organism-based; parameters: dose 1 mg/kg
[8] = test system: Rattus norvegicus; assay: Plasma concentration of enantiomer at a dose of 1 mg/kg in Jc1SD rats after intravenous administration upon racemisation after 120 min; format: functional, organism-based; parameters: dose 1 mg/kg
[9] = test system: Rattus norvegicus; assay: Plasma concentration of enantiomer at a dose of 1 mg/kg in Jc1SD rats after intravenous administration upon racemisation after 15 min; format: functional, organism-based; parameters: dose 1 mg/kg
[10] = test system: Rattus norvegicus; assay: Plasma concentration of enantiomer at a dose of 1 mg/kg in Jc1SD rats after intravenous administration upon racemisation after 30 min; format: functional, organism-based; parameters: dose 1 mg/kg
[11] = test system: Rattus norvegicus; assay: Plasma concentration of enantiomer at a dose of 1 mg/kg in Jc1SD rats after intravenous administration upon racemisation after 5 min; format: functional, organism-based; parameters: dose 1 mg/kg
[12] = test system: Rattus norvegicus; assay: Plasma concentration of enantiomer at a dose of 1 mg/kg in Jc1SD rats after intravenous administration upon racemisation after 60 min; format: functional, organism-based; parameters: dose 1 mg/kg
[13] = target: T1, RXR alpha/PPAR gamma (Homo sapiens, UniProt P19793+P37231); assay: Transcriptional activation in COS cells expressing PPAR gamma and RXR alpha
T1 sequence (P37231 whole entry): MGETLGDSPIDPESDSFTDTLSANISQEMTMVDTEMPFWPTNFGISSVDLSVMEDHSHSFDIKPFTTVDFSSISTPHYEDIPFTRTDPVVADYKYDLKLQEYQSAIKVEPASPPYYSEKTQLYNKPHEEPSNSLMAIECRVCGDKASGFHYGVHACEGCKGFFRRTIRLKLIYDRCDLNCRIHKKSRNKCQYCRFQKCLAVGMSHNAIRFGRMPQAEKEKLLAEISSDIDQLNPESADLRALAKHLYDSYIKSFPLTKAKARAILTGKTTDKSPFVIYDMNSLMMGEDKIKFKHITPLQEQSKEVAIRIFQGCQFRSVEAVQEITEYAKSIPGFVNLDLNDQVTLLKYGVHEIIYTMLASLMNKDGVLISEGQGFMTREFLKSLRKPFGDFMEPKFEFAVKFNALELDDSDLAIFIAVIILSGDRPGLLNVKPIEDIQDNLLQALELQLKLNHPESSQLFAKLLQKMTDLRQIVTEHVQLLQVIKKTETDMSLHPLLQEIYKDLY
T1 sequence (P19793 whole entry): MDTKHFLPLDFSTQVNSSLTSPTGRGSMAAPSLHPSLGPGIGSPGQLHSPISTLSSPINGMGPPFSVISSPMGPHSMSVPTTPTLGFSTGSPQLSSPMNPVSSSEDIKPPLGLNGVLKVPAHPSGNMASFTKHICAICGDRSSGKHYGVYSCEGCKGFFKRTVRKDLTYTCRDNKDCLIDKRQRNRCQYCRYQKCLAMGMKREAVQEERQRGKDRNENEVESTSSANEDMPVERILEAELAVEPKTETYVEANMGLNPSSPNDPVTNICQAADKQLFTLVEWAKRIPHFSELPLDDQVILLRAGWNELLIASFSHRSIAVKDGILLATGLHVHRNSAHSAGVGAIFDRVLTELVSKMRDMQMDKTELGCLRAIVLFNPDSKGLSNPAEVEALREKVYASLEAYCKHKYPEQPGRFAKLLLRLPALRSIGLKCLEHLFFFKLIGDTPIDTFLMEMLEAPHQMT

[14] = species: Mus musculus; assay: Effective dose for 25% reduction in plasma glucose-lowering activity in KKAy mice; format: functional
How it was run: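 KKAy mice (9–13 weeks old), five per group, allocated by blood glucose after 3 d on powdered CE-2 chow. Compounds given as dietary admix at three levels chosen from first screening, 4 d ad libitum. Orbital-vein plasma glucose assayed enzymatically. Dose in mg/kg/d computed from food intake and body weight; ED25 derived by linear regression.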

[15] = species: Rattus norvegicus; assay: (§1) Effective dose for 25% reduction in glucose-lowering activity in Wistar fatty rats; format: functional
How it was run: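 Wistar fatty rats (10–15 weeks old), five per group, allocated by plasma glucose and triglyceride. Oral dosing by stomach tube once daily for 6 d at three doses, suspended in 0.5% methyl cellulose; CE-2 pellets and water ad libitum. Tail-vein plasma glucose measured; ED25 taken from the three-dose response by linear regression.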

[16] = species: Rattus norvegicus; assay: as §1; format: functional; remark: listed apart in the source
How it was run: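 Wistar fatty rats, 10–15 weeks old, grouped five per group by plasma glucose and triglyceride. Compound suspended in 0.5% methyl cellulose, given orally by stomach tube once daily for 6 d at three concentrations. Animals had CE-2 pellets and water ad libitum. Plasma glucose measured enzymatically on tail-vein blood. ED25 (mg/kg/d) for 25% reduction from control derived by linear regression over the three doses.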

[17] = species: Mus musculus; assay: Effective dose for 25% reduction in plasma lipid-lowering activity in KKAy mice; format: functional
How it was run: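 Male/female not stated; KKAy mice, 9–13 weeks old, fed powdered CE-2 chow 3 d, grouped (five per group) by blood glucose. Compounds given as dietary admixture at three levels (0.01, 0.005 or 0.001% in diet) for 4 d. Orbital-vein plasma triglyceride measured enzymatically as % reduction vs control; dose (mg/kg/d) from food intake and body weight; ED25 by linear regression.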

[18] = species: Mus musculus; assay: Plasma lipid-lowering activity at a dosage of 0.005% in the diet in KKAy mice;LA denotes less than 10% reduction at this dosage; format: functional, organism-based
How it was run: (§2)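 KKAy mice (9–13 weeks old), five per group, on powdered CE-2 diet containing compound at 0.001, 0.005 or 0.01% for 4 d. Plasma triglyceride from orbital-vein blood measured enzymatically and reported as maximum percent reduction from control; Dunnett's test; less than 10% reduction flagged.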

[19] = Plasma glucose-lowering activity at a dosage of 0.005% in the diet in KKA(y) mice.; format: functional, Mus musculus
How it was run: (§3)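 KKAy mice (9–13 weeks old), five per group, grouped by blood glucose after 3 d on powdered CE-2 chow. Dietary admixture at 0.001, 0.005 or 0.01% for 4 d, food and water ad libitum. Orbital-vein plasma glucose measured enzymatically and expressed as maximum percent reduction versus control; Dunnett's test.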

[20] = test system: Rattus norvegicus; assay: Plasma concentrations of R(+)-64 at a dose of 1 mg/kg in Jc1SD rats after intravenous administration after 10 min; format: functional, organism-based; parameters: dose 1 mg/kg
[21] = test system: Rattus norvegicus; assay: Plasma concentrations of R(+)-64 at a dose of 1 mg/kg in Jc1SD rats after intravenous administration after 120 min; format: functional, organism-based; parameters: dose 1 mg/kg
[22] = test system: Rattus norvegicus; assay: Plasma concentrations of R(+)-64 at a dose of 1 mg/kg in Jc1SD rats after intravenous administration after 15 min; format: functional, organism-based; parameters: dose 1 mg/kg
[23] = test system: Rattus norvegicus; assay: Plasma concentrations of R(+)-64 at a dose of 1 mg/kg in Jc1SD rats after intravenous administration after 5 min; format: functional, organism-based; parameters: dose 1 mg/kg
[24] = test system: Rattus norvegicus; assay: Plasma concentrations of R(+)-64 at a dose of 1 mg/kg in Jc1SD rats after intravenous administration after 60 min; format: functional, organism-based; parameters: dose 1 mg/kg
[25] = test system: Rattus norvegicus; assay: Plasma concentrations of S(-)-64 at a dose of 1 mg/kg in Jc1SD rats after intravenous administration after 10 min; format: functional, organism-based; parameters: dose 1 mg/kg
[26] = test system: Rattus norvegicus; assay: Plasma concentrations of S(-)-64 at a dose of 1 mg/kg in Jc1SD rats after intravenous administration after 15 min; format: functional, organism-based; parameters: dose 1 mg/kg
[27] = test system: Rattus norvegicus; assay: Plasma concentrations of S(-)-64 at a dose of 1 mg/kg in Jc1SD rats after intravenous administration after 30 min; format: functional, organism-based; parameters: dose 1 mg/kg
[28] = test system: Rattus norvegicus; assay: Plasma concentrations of S(-)-64 at a dose of 1 mg/kg in Jc1SD rats after intravenous administration after 5 min; format: functional, organism-based; parameters: dose 1 mg/kg
[29] = test system: Rattus norvegicus; assay: Plasma concentrations of S(-)-64 at a dose of 1 mg/kg in Jc1SD rats after intravenous administration after 60 min; format: functional, organism-based; parameters: dose 1 mg/kg
[30] = test system: Rattus norvegicus; assay: Plasma concentrations of R(+)-64 at a dose of 1 mg/kg in Jc1SD rats after intravenous administration after 30 min; format: functional, organism-based; parameters: dose 1 mg/kg
[31] = species: Mus musculus; assay: Plasma glucose-lowering activity at a dosage of 0.01% in the diet in KKAy mice; format: functional; how it was run: as §3
[32] = Plasma lipid-lowering activity at a dosage of 0.005% in the diet in KKA(y) mice.; format: functional, Mus musculus; how it was run: as §2
[33] = Plasma lipid-lowering activity at a dosage of 0.01% in the diet in KKAy mice; format: functional, Mus musculus; how it was run: as §2

COc1cc(CCCC2OC(=O)NC2=O)ccc1OCc1nc(-c2ccco2)oc1C (single isomer, unassigned; (-))
Concentration [1]: 0.04 µg/mL
Concentration [2]: 0.07 µg/mL
Concentration [3]: 0.04 µg/mL
Concentration [4]: 0.05 µg/mL
Concentration [5]: 0.04 µg/mL
Concentration [6]: 0.07 µg/mL
Concentration [7]: 4.3 µg/mL
Concentration [8]: 1.61 µg/mL
Concentration [9]: 3.97 µg/mL
Concentration [10]: 3.65 µg/mL
Concentration [11]: 4.78 µg/mL
Concentration [12]: 2.94 µg/mL

Cc1sc(-c2ccccc2)nc1COc1ccc(CCCC2OC(=O)NC2=O)cc1 (single isomer, unassigned; (+))
EC50 [13]: 269 nM
ED25 [14]: 1.44 mg/kg/day
ED25 [15]: 0.23 mg/kg/day

Cc1sc(-c2ccccc2)nc1COc1ccc(CCCC2OC(=O)NC2=O)cc1 (single isomer, unassigned; (-))
EC50 [13]: > 1000 nM
ED25 [15]: 3 mg/kg/day

CCc1ccc(CCOc2ccc(CC3SC(=O)NC3=O)cc2)nc1.Cl (stereo unspecified) [PIOGLITAZONE HYDROCHLORIDE]
ED25 [16]: 0.5 mg/kg/day
ED25 [17]: 6 mg/kg/day

Cc1oc(-c2ccccc2)nc1COc1ccc(CC2OC(=O)NC2=O)cc1 (stereo unspecified)
LA [18]: Less than 10% reduction at this dosage
Activity [19]: 29

COc1cc(CCCC2OC(=O)NC2=O)ccc1OCc1nc(-c2ccco2)oc1C (stereo in doubt; (+)-64)
Concentration [20]: 6.06 µg/mL
Concentration [21]: 1.46 µg/mL
Concentration [22]: 5.13 µg/mL
Concentration [23]: 6.46 µg/mL
Concentration [24]: 3.19 µg/mL
Concentration [25]: 0.02 µg/mL
Concentration [26]: 0.02 µg/mL
Concentration [27]: 0.02 µg/mL
Concentration [28]: 0.02 µg/mL
Concentration [29]: 0.02 µg/mL
Concentration [30]: 4.78 µg/mL

Cc1oc(-c2ccccc2)nc1CCOc1ccc(CCCC2SC(=O)NC2=O)cc1 (stereo unspecified)
Activity [19]: 26
Activity [31]: 35
Activity [32]: 18
Activity [33]: 42

— ChEMBL document CHEMBL1135907, “Novel 5-substituted 2,4-thiazolidinedione and 2,4-oxazolidinedione derivatives as insulin sensitizers with antidiabetic activities” (J Med Chem, 2002)
